Experimental data collected from several papers.
Each line is one published result; the experiments were not run side by side.
Target: Eukaryotic translation initiation factor 2-alpha kinase 1 (EIF2AK1, Homo sapiens, UniProt Q9BQI3)

Cc1nc(C2CCN(C(=O)c3ccc(OC(F)(F)F)cc3N)CC2)c2ncc(N3CCN(C)CC3)cc2n1 — remaining binding (cell-free assay; competition with immobilised ligand; 1 µM): 85%
N[C@H]1CCN(c2nccc(-c3cnn4ncccc34)n2)C1 — remaining binding (binding; 1 µM): 78%
Nc1ncc2c(n1)-c1c([nH]c3ccc(C#CC4CC4)cc13)CCCC2 — remaining binding (binding; competition with immobilised ligand; 1 µM): 80%
O=C(NCCCN1CCOCC1)c1ccc(Nc2ncc(Cl)c(-c3ccc(Cl)s3)n2)cc1 — remaining binding (binding; competition with immobilised ligand; 1 µM): 97%
C[C@@H](c1ccc(-n2cnc3c(N)ncnc32)cc1)N1CCc2nn(C)c(Cc3ccccc3)c2C1=O — remaining binding (binding; competition with immobilised ligand; 0.1 µM): 66%
C[C@H](c1ccc(F)cc1)N(Cc1cccc(C(=O)O)c1)C(=O)c1cnc2ccccc2c1 — remaining binding (cell-free assay; competition with immobilised ligand; 1 µM): 84%
O=C(c1ccc(Nc2nccc(-c3cc4ccccc4s3)n2)cc1)N1CCC(N2CCCC2)CC1 — remaining binding (binding; competition with immobilised ligand; 1 µM): 100%
Cc1nc(N2CC[C@@H](O)C2)ncc1-c1cc(C(F)(F)F)cc2[nH]ncc12 — remaining binding (binding; competition with immobilised ligand; 1 µM): 98%
O=C(Nc1c[nH]nc1C(=O)NC1CCNCC1)c1cc(F)cc(F)c1 — remaining binding (binding; competition with immobilised ligand; 1 µM): 91%
CCN1CCN(Cc2ccc(C(=O)Nc3ccc(C)c(Oc4ccc5c(c4)CC(=O)N5)c3)cc2C(F)(F)F)CC1 — remaining binding (binding; competition with immobilised ligand; 1 µM): 100%
c1cnn2ncc(-c3ccnc(N4CCC45COC5)n3)c2c1 — remaining binding (binding; 1 µM): 49%
O=C(NCc1ncc(C(F)(F)F)cc1Cl)c1ccc2c(c1)C1(CCS(=O)(=O)CC1)[C@@H](C1CC1)N2S(=O)(=O)c1ccc(F)cc1 — remaining binding (cell-free assay; competition with immobilised ligand; 1 µM): 94%
C[C@H]1CCN(c2nccc(-c3cnn4ncccc34)n2)C1 — remaining binding (binding; 1 µM): 73%
CN1CCN(c2cnc3c(C4CCN(C(=O)c5ccc(OC(F)(F)F)cc5N)CC4)ncnc3c2)CC1 — remaining binding (cell-free assay; competition with immobilised ligand; 1 µM): 100%
F[C@@H]1CCN(c2nccc(-c3cnn4ncccc34)n2)C1 — remaining binding (binding; 1 µM): 100%
COc1cnc(Nc2cccc(S(N)(=O)=O)c2)nc1N1CCN(c2ccccc2)CC1 — remaining binding (binding; competition with immobilised ligand; 1 µM): 100%
CN(C)c1nccc(-c2cnn3ncccc23)n1 — remaining binding (binding; 1 µM): 100%
CO[C@@H](C)c1c(Nc2ccc([C@H](N(C)C(=O)C3CCS(=O)(=O)CC3)C(F)(F)F)cc2)cnc2cc(Cl)nn12 — remaining binding (cell-free assay; competition with immobilised ligand; 1 µM): 100%
CN(C)c1ncc(F)c(-c2cnn3ncccc23)n1 — remaining binding (binding; 1 µM): 100%
O=C(c1ccc(Nc2ncc(Cl)c(-c3ccc(Cl)s3)n2)cc1)N1CCC(N2CCCC2)CC1 — remaining binding (binding; competition with immobilised ligand; 1 µM): 86%
CN(C)c1nccc(-c2cnc3ncccn23)n1 — remaining binding (binding; 1 µM): 69%
FC(F)(F)Oc1cccc(-c2cnc3ccc(-c4ccncc4)nn23)c1 — remaining binding (cell-free assay; competition with immobilised ligand; 5 µM): 88%
